According to paper PMC3169012 (European journal of pharmacology, 2011):
Entries after “also recorded” stand apart in the source; their conditions may differ. Positions of bridges follow the written chain, without caps; N, C: chain ends. No end group written: not given here.

Key:
LAD2 mast cells [1] = assay: Degranulation; format: cell-based, human; details: 30 min, β-hexosaminidase release; for degranulation: different concentrations, 3 – 4 experiments
Procedure, shortened: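 LAD2 cells, kept in StemPro-34 with 100 ng/ml SCF, were seeded at 5 × 10^3 per well overnight with human IgE (1 µg/ml). After washing, they were exposed for 30 min to graded test-compound concentrations in buffer with 0.1% BSA. Released β-hexosaminidase was assayed with 1 mM p-nitrophenyl-N-acetyl-β-D-glucosamine (1.5 h, 37°C), stopped with 0.1 M Na2CO3/NaHCO3, and read at A405. Values are percent of the 0.1% Triton X-100 lysate total, mean ± S.E.M of 3–4 experiments.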

LAD2 mast cells [2] = assay: Ca^2+ mobilization in LAD2 mast cells; format: cell-based, human; details: indo-1 AM, C3a 10 nM, E7 1 µM, representative of 3 experiments; for intracellular Ca^2+ mobilization: 355/410 nm, E7S 1 µM, compound 48/80 1 µg/ml
Procedure, shortened: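 LAD2 cells were kept in StemPro-34 with supplements, 2 mM L-glutamine, penicillin, streptomycin and 100 ng/ml SCF, hemi-depleted weekly. Cells at 0.2 × 10^6/ml were loaded with 1 µM indo-1 AM plus 1 µM pluronic F-127 for 30 min at room temperature, washed and resuspended in HEPES-buffered saline. C3a (10 nM) or test peptide (1 µM) was added at marked times. Fluorescence was read at excitation 355 nm and emission 410 nm.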

HMC-1 cells [3] = assay: Ca^2+ mobilization in HMC-1 cells; format: cell-based, human; details: representative of 3 experiments; for intracellular Ca^2+ mobilization: indo-1 AM, 355/410 nm, C3a 10 nM, E7 1 µM, E7S 1 µM, compound 48/80 1 µg/ml
Procedure, shortened: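 HMC-1 cells were grown in IMDM with 10% FCS, 2 mM L-glutamine, penicillin and streptomycin. Cells at 1 × 10^6/ml were loaded with 1 µM indo-1 AM plus 1 µM pluronic F-127 for 30 min at room temperature, then washed and resuspended in HEPES-buffered saline. Stimuli were added sequentially at marked times: C3a 10 nM, test peptide 1 µM, test secretagogue 1 µg/ml. Fluorescence was read at excitation 355 nm and emission 410 nm.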

HA-tagged human MrgX1 = assay: Degranulation of RBL-2H3 cells stably expressing MrgX1; format: cell-based; details: RBL-2H3 expressing MrgX1; for degranulation: peptides 1 µM, compound 48/80 100 ng/ml or antigen DNP-BSA 30 ng/ml, 30 min, representative of 3 experiments
HA-tagged human MrgX2 = assay: Degranulation of RBL-2H3 cells stably expressing MrgX2; format: cell-based; details: RBL-2H3 expressing MrgX2; for degranulation: peptides 1 µM, compound 48/80 100 ng/ml or antigen DNP-BSA 30 ng/ml, 30 min, representative of 3 experiments
Procedure, shortened: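 RBL-2H3 cells were nucleofected with HA-tagged receptor plasmid, selected in G418 (1mg/ml) and sorted by anti-HA staining for equivalent expression. 5 × 10^4 cells were primed overnight with mouse anti-DNP IgE (1 µg/ml), washed and stimulated 30 min in 0.1% BSA buffer. Supernatant β-hexosaminidase was read with 1 mM p-nitrophenyl-N-acetyl-β-D-glucosamine (1.5 h, 37°C), stopped with carbonate buffer, A405, as percent of Triton X-100 lysate total.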

mast cell = details: ref Hartmann et al., 1997; Nilsson et al., 1996; cited from earlier work
[4] = system: peripheral blood CD34^+ cell-derived mast cells; details: ref Fukuoka et al., 2008, Lappalainen et al., 2007, Oskeritzian et al., 2005, Venkatesha et al., Woolhiser et al., 2004; cited from earlier work
[5] = system: bone marrow-derived mast cells; details: ref Erdei et al., 2004, Soruri et al., 2008; cited from earlier work
[6] = system: rat basophilic leukemia, RBL-2H3 cells; details: ref Erdei et al., 2004, Soruri et al., 2008; cited from earlier work
HMC-1 cells [7] = details: ref Ahamed et al., 2004, Ali et al., 2000; cited from earlier work
[8] = system: CD34^+-derived human mast cells; assay: Degranulation; format: cell-based; details: 30 min, E7 or E7S 1 µM, 3 – 4 experiments
Procedure, shortened: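 Primary mast cells were grown 7–10 weeks from human CD34+ progenitors in StemPro-34 with SCF and IL-6 (100 ng/ml each), plus IL-3 (30 ng/ml) in the first week only. Cells (5 × 10^3 per well) were primed overnight with human IgE (1 µg/ml), washed, and stimulated 30 min in 0.1% BSA buffer with test peptides at 100 nM or 1 µM. β-Hexosaminidase release was measured at 405 nm and expressed as percent of lysate total, mean ± S.E.M of 3–4 experiments.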

[9] = ref Lu et al., 1984; cited from earlier work
MrgX2 [10] = details: requires tryptophan and a positively charged residue; ref Subramanian, 2011; cited from earlier work
C5a receptor = details: ref Subramanian, 2011; cited from earlier work
MrgX2 [11] = details: 2003, cited from earlier work; for structural requirement for MrgX2 activation: ref Robas et al.
MrgX1 = details: ref Lembo et al., 2002; Robas et al., 2003; cited from earlier work
guinea pig platelet = details: ref Ember et al., 1991; cited from earlier work
guinea pig skin = details: ref Ember et al., 1991; cited from earlier work
C3a receptor [12] = details: guinea pig ileum, C3a versus C5a; ref Ember et al., 1991; cited from earlier work
C3a receptor [13] = details: versus C3a receptor agonist peptide (C3aP), ref Ember et al., 1991; cited from earlier work
[14] = system: mock transfected RBL-2H3 cells; assay: Degranulation of mock transfected RBL-2H3 cells; format: cell-based, rat; details: C3a 100 nM, peptides 1 µM, compound 48/80 100 ng/ml or antigen DNP-BSA 30 ng/ml, 30 min, representative of 3 experiments
Procedure, shortened: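 Rat RBL-2H3 cells, grown in DMEM with 10% FBS and mock-transfected, were seeded at 5 × 10^4 per well and sensitised with anti-DNP IgE (1 µg/ml, 16 h). After washing, they were challenged 30 min in 0.1% BSA buffer with test agents or DNP-BSA antigen. Supernatant β-hexosaminidase was assayed with 1 mM p-nitrophenyl-N-acetyl-β-D-glucosamine (1.5 h, 37°C) at A405, relative to a 0.1% Triton X-100 lysate. Data are representative of 3 experiments.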

C3a: purified human anaphylatoxin C3a, from Complement Technology
degranulation (LAD2 mast cells [1]): induced Ca^2+ mobilization and degranulation in a differentiated human mast cell line, LAD2; also recorded: induced a dose-dependent degranulation of LAD2 mast cells | intracellular Ca^2+ mobilization (LAD2 mast cells [2]): induced Ca^2+ mobilization; also recorded: induced rapid Ca^2+ responses in LAD2 cells which peaked within seconds after stimulation | duration/magnitude of Ca^2+ response, C3a versus E7 (LAD2 mast cells [2]): markedly reduced | Ca^2+ response to C3a added after E7S or compound 48/80 (HMC-1 cells [3]; C3a 10 nM as second stimulus): fully responsive to C3a | intracellular Ca^2+ mobilization (HMC-1 cells [3]): caused Ca^2+ mobilization in an immature mast cell line, HMC-1; also recorded: induced Ca^2+ mobilization of similar magnitude and duration in HMC-1 cells | degranulation by C3a (HA-tagged human MrgX1; C3a (1 µM) in text): did not activate RBL-2H3 cells expressing MrgX1 or MrgX2; also recorded: at concentrations up to 1 µM did not induce degranulation in cells expressing either human MrgX1 or MrgX2 | degranulation by C3a (HA-tagged human MrgX2; C3a (1 µM) in text): did not activate RBL-2H3 cells expressing MrgX1 or MrgX2; also recorded: at concentrations up to 1 µM did not induce degranulation in cells expressing either human MrgX1 or MrgX2 | mast cell chemoattractant activity (mast cell): one of the most potent mast cell chemoattractants known | degranulation [4]: induces degranulation | degranulation [5]: does not induce degranulation | degranulation [6]: does not induce degranulation | Ca^2+ mobilization (HMC-1 cells [7]): responds to C3a for a transient Ca^2+ mobilization

LRAGSRYKKWALKWG [E7S]
degranulation (LAD2 mast cells [1]): also induced mast cell degranulation in a dose-dependent manner | degranulation of primary mast cells [8]: these peptides induced degranulation in primary mast cells | intracellular Ca^2+ mobilization (LAD2 mast cells [2]): induced robust and sustained Ca^2+ responses in LAD2 mast cells | intracellular Ca^2+ mobilization (HMC-1 cells [3]): did not initiate Ca^2+ responses in this cell line | degranulation (HA-tagged human MrgX2): responded to CST, E7, E7S and compound 48/80

NYITELRRQHARASHLGLAR [C3aP]
degranulation (LAD2 mast cells [1]): as with LAD2 cells, these peptides induced degranulation | degranulation of primary mast cells [8]: these peptides induced degranulation in primary mast cells | biological potency compared with natural C3a [9]: expresses biological potency equal to natural C3a

PMX-53
activation of human mast cells via MrgX2 (MrgX2 [10]): activates human mast cells via MrgX2 | C5a receptor antagonism (C5a receptor): potent C5a receptor antagonist

Pro-[Cys-Lys-Asn-Phe-Phe-Trp-Lys-Thr-Phe-Ser-Ser-Cys]-Lys (disulfide) (PCKNFFWKTFSSCK; disulfide 2-13) [CST, Cortistatin-14]
degranulation (HA-tagged human MrgX2): responded to CST, E7, E7S and compound 48/80 | ligand of MrgX2 (MrgX2 [11]; ref Lembo et al., 2002, Robas et al.): Ligands for MrgX1 and MrgX2 have been identified | structural requirement for MrgX2 activation (MrgX2 [11]): both the N-terminal proline and the C-terminal lysine are required for MrgX2 activation

Tyr-Gly-Gly-Phe-Met-Arg-Arg-Val-Gly-Arg-Pro-Glu-Trp-Trp-Met-Asp-Tyr-Gln-Lys-Arg-Tyr-Gly [BAM-22P, Bovine Adrenal Medulla Docosapeptide]
degranulation (HA-tagged human MrgX1): responded only to BAM-22P and compound 48/80 for degranulation | ligand of MrgX1 (MrgX1): Ligands for MrgX1 and MrgX2 have been identified

WWGKKYRASKLGLAR [E7]
potency for mast cell degranulation compared with C3a (LAD2 mast cells [1]): its potency for mast cell degranulation was lower than that of C3a | degranulation (LAD2 mast cells [1]): induced Ca^2+ mobilization and degranulation in a differentiated human mast cell line, LAD2; also recorded: induced a dose-dependent increase in degranulation in LAD2 mast cells | degranulation of primary mast cells [8]: these peptides induced degranulation in primary mast cells | intracellular Ca^2+ mobilization (LAD2 mast cells [2]): induced Ca^2+ mobilization; also recorded: induced rapid Ca^2+ responses in LAD2 cells which peaked within seconds after stimulation | duration/magnitude of Ca^2+ response, C3a versus E7 (LAD2 mast cells [2]): prominent and sustained response | intracellular Ca^2+ mobilization (HMC-1 cells [3]): caused Ca^2+ mobilization in an immature mast cell line, HMC-1; also recorded: induced Ca^2+ mobilization of similar magnitude and duration in HMC-1 cells | degranulation (HA-tagged human MrgX2): activated RBL-2H3 cells expressing MrgX2; also recorded: responded to CST, E7, E7S and compound 48/80 | increase in guinea pig platelet aggregation activity compared to C3aP (guinea pig platelet): ~ 1500% | concentrations required to induce vascular permeability compared to C3aP (guinea pig skin): much lower concentrations of E7 were required to induce vascular permeability in guinea pig skin | cross-desensitization of ileum contraction (C3a receptor [12]): cross-desensitized the ability of C3a but not C5a to induce guinea pig ileum contraction | potency relative to C3aP in guinea pigs (C3a receptor [13]): 12 –15 fold

antigen: antigen (DNP-BSA, 30 ng/ml) on anti-DNP specific IgE-primed cells
degranulation [14]: responded to antigen for degranulation | degranulation (HA-tagged human MrgX1): responded to antigen for degranulation | degranulation (HA-tagged human MrgX2): responded to antigen for degranulation

cortistatin-17 [CST-17]
structural requirement for MrgX2 activation (MrgX2 [11]): both the N-terminal proline and the C-terminal lysine are required for MrgX2 activation
